Source: PubChem
Most compounds without a hit are left out; they make up all but 3.7% or so of the library.
TAAR1 ag: human TAAR1 agonists, primary screen, Fluo-8 calcium fluorescence, CHO RD-HGA16 cells | activation, % at 3 µM | 0.99% of 360,000 active | vehicle wells 0%, saturating PEA agonist 100% | Trace amine-associated receptor 1 (Homo sapiens), Q96RJ0;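 active means activation above the mean activation of all test compounds in the run plus 3 SD, cut at about 38% in these data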
Target sequence (Q96RJ0 whole entry, looked up): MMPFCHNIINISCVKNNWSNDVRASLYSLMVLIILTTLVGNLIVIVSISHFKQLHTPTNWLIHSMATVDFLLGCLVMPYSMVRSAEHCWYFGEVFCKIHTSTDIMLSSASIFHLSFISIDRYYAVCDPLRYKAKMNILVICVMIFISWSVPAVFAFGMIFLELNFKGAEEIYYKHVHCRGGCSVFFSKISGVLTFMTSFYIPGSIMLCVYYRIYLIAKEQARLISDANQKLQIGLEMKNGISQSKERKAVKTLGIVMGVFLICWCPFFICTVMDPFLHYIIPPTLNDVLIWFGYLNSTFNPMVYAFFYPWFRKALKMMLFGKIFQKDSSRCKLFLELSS
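Test system: RD-HGA16 (CHO) cells co-expressing Gα16 and hTAAR1 | Doses: Single dose, 3 µM | Schedule: 17-24 h seeding, 75 min 37 °C dye, 30 min RT | Evaluation: % activation from peak over basal fluorescence ratio, DMSO-to-PEA scaled | Technique: Kinetic Fluo-8 calcium fluorescence | Benchmarks: Low control DMSO, high control PEA (EC100)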
rCAG binder: binders of r(CAG) RNA repeats, primary screen, biochemical, fluorescence; r(CAG) RNA repeat, TO-PRO-1 dye displacement fluorescence; inhibition, % at 3 µM; 1.3% of 370,000 active; AID 651821, 2012;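 active means inhibition above the plate cutoff, the mean of all test compounds on that plate plus 3 SD, cut at about 35% in these data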;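 further: 0% = DMSO alone and 100% = 100 µM mitoxantrone as full dye displacement; higher means more dye released from RNA so lower well fluorescence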
TAAR1 antag: human TAAR1 antagonists, primary screen, Fluo-8 calcium fluorescence, CHO RD-HGA16 cells; inhibition, % at 3 µM; Trace amine-associated receptor 1 (Homo sapiens), Q96RJ0; 1.5% of 360,000 active; antagonist;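 active means inhibition above a per-plate cutoff, the mean inhibition of test compounds on that plate plus 3 SD, cut at about 49% in these data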;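 further: 0% = DMSO plus EC80 beta-PEA response and 100% = DMSO alone without agonist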
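Test system – hTAAR1-expressing CHO RD-HGA16 cells, Gα16-coupled · Reagent – β-PEA at EC80 concentration, post-compound challenge · Compound dosing – 3 µM, single point · Timing – 140 s kinetic read after compound, 140 s after agonist · Detection – Fluo-8 intracellular calcium dye fluorescence, real-time kinetic reads · Control set – DMSO and EC80 PEA controls · Repeats – n of 1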
core dimer inh: inhibitors of HCV core protein dimerization, primary screen, biochemical, TR-FRET, high-throughput; 0.33% of 300,000 active; AID 1899, 2009; inhibition, % at 5 µM; TR-FRET GST/Flag-core106 dimerization, 1536-well;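 active means inhibition above the mean of all tested compounds plus 3 SD, set per screening campaign, cut at about 45% in these data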
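System – GST-tagged and Flag-tagged HCV core protein residues 1-106 · Repeats – one well for each compound · Technique – TR-FRET 671 and 617 nm emission · Doses – one concentration, 5 µM, in 0.5% DMSO · Times – 4 h, 22.5 °C incubation · Also added – Eu donor and XL665 acceptor anti-tag antibodies · Measure – percent inhibition of core106 dimerization signal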
NS3 helicase inh: inhibitors of HCV NS3 helicase, primary screen, biochemical, Cy5 molecular beacon fluorescence. AID 1800, 2009. NS3 helicase DNA unwinding. Hepatitis C virus NS3 helicase. 0.56% of 290,000 active. inhibition, % at 10.9 µM;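 active means inhibition above the mean of all tested compounds plus 3 SD, set per campaign, cut at about 35% in these data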;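 further: 0% = DMSO wells and 100% = thioflavine S control wells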
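System: Hepatitis C virus NS3 helicase domain fragment enzyme | Reagent: Annealed dual-labelled DNA beacon duplex, ATP-started | Compound dosing: 10.9 µM single point, 0.8% DMSO | Incubation: 1 h reaction at 25 °C, ATP-initiated | Technique: Cy5 fluorescence | Evaluation: Percent inhibition from t60/t0 fluorescence ratio | Benchmarks: Low DMSO, high thioflavine S at 110 µM | Replication: Singlicate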
rCAG binder conf: small molecules binding CAG repeat RNA – biochemical, fluorescence, confirmation | 70% of 4,300 active | shares compounds with rCAG binder | inhibition, % at 3 µM | r(CAG) RNA repeat, TO-PRO-1 dye displacement fluorescence;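 active means inhibition above a per-plate cutoff, the mean inhibition of sample wells plus 3 SD, cut at about 35% in these data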;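 further: loss of TO-PRO-1 fluorescence as compound displaces dye from 1x1 AA loop RNA; 0% = DMSO only wells and 100% = 100 µM mitoxantrone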
DNA CAG counter: displacement of TO-PRO-1 from CAG DNA duplex, counter-screen for rCAG RNA repeat binder project, biochemical, fluorescence, TO-PRO-1 dye, d(CAG) DNA oligo; shares compounds with rCAG binder; d(CAG) DNA oligo TO-PRO-1 dye displacement; inhibition, % at 3 µM; 94% of 4,300 active; AID 652068, 2013;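 active means inhibition above its plate's cutoff, the mean test-well inhibition plus 3 SD, cut at about 4.8% in these data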;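 further: 0% = DNA dye mix with DMSO and 100% = 100 µM mitoxantrone; hits displace the dye from DNA and so lower well fluorescence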
The depositor's hits bear a star; nt = no result given.

SMILES	TAAR1 ag	rCAG binder	TAAR1 antag	core dimer inh	NS3 helicase inh	rCAG binder conf	DNA CAG counter
COc1cc(/C=C2\SC(=O)N(CC(=O)Nc3cccc(C)c3)C2=O)ccc1OC(C)C(=O)O (stereo not drawn)	-0.8	53.7*	-3.9	1.1	nt	43.7*	14.0*
O=[N+]([O-])c1cc(-c2nnc(N3CCOCC3)c3ccccc23)ccc1N1CCOCC1	2.8	89.8*	12.2	-4.7	-6.3	1.1	2.0
COc1ccc(C2CC(=O)C(c3ccc(C(F)(F)F)cc3)=CN2Cc2ccccc2)cc1 (stereo not drawn)	2.2	6.7	-36.6	nt	nt	nt	nt
COc1ccc(OC)c(NC(=O)c2c(NC(=O)CCC(=O)O)sc3c2CCCCC3)c1	2.0	41.0*	9.2	9.7	26.4	48.8*	16.9*
CCCN=C(C)C1=C(O)c2ccccc2C1=O	1.3	-4.0	2.0	0.8	6.1	nt	nt
O=C(Nc1ccc(N2CCN(C(=O)c3cccs3)CC2)c(Cl)c1)c1ccco1	12.6	1.9	3.6	-1.0	-6.0	nt	nt
O=C(c1ccc(F)cc1F)N1CCN(c2ncccn2)CC1	6.0	-1.0	-1.2	-2.3	3.9	nt	nt
COc1ccc(C(=O)/C=C/c2ccc(O)cc2)c(O)c1C/C=C(\C)CCC=C(C)C	1.8	69.5*	-11.8	nt	nt	64.8*	28.4*
Cc1ccc(S(=O)(=O)Nc2ccccc2C(=O)OC(C)C(=O)Nc2ccc3ccccc3c2)cc1[N+](=O)[O-] (stereo not drawn)	2.5	38.8*	24.2	46.6*	-17.7	42.3*	16.5*
Cc1ccc(C(=O)Nc2scc(-c3ccccc3)c2C(=O)O)cc1	0.4	51.2*	-13.6	-1.2	nt	34.3	8.8*
O=C(COC(=O)c1cc(-c2ccc(Cl)s2)nc2ccccc12)NCc1ccco1	0.7	36.5*	-9.9	39.4	-5.9	14.8	6.6*
COc1ccccc1/C=C/C=C1N=C(/C=C/c2ccc(Cl)cc2)OC/1=O	1.2	54.4*	13.9	42.9	9.3	37.4*	10.1*
Cc1ccc(-c2nc3ncccn3c2NC(=O)c2ccccc2)cc1	nt	4.5	nt	nt	nt	nt	nt
COc1ccc(C(CCOC(=O)Oc2ccccc2)c2cc(OC)cc(OC)c2)cc1 (stereo not drawn)	nt	3.0	nt	nt	nt	nt	nt
O=C(COC(=O)CCN1C(=O)/C(=C\C=C\c2ccccc2)SC1=S)Nc1cc(F)ccc1F	0.6	38.2*	-10.8	59.7*	21.1	28.3	13.5*
C=CCCC(=O)N1CCC(C(=O)NC2CCCc3ccccc32)CC1 (stereo not drawn)	nt	3.2	nt	nt	nt	nt	nt
COc1ccccc1OCC(=O)Nc1ccc(C(=O)Nc2ccccc2C(=O)O)cc1	5.0	58.1*	-41.1	nt	nt	64.7*	22.8*
CC1=C/C(=C(\c2cc(C)c(O)c(Br)c2)c2ccccc2S(=O)(=O)O)C=C(Br)C1=O	1.0	49.3*	-12.4	-182.7	18.8	33.2	9.3*
COc1ccc([N+](=O)[O-])cc1NC(=O)CSc1ncccn1	1.7	3.8	2.5	1.5	10.7	nt	nt
COc1ccc(CCNC(=O)CSC2=NS(=O)(=O)c3cc(Cl)ccc3N2)cc1OC	2.5	29.4	-10.8	1.1	nt	nt	nt
Cc1cc(C)c2nc(NC(=O)C3CC(=O)N(Cc4ccco4)C3)sc2c1 (stereo not drawn)	9.2	1.5	-6.1	2.8	12.8	nt	nt
